# Substitutions are numbered along the chain they refer to. “And” between values parts separate entries of the source, which are not always exact repeats. Identical values can stand only once. The source made the active and inactive calls.
# How the values were obtained:
# [1] = biological target: Luciferin 4-monooxygenase (Photinus pyralis) (UniProt P08659); experiment: Inhibition of Photinus pyralis recombinant luciferase at 10 uM incubated for 20 mins
# In short: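 Purified firefly luciferase diluted to 0.1 μg/mL in 1x Reporter Lysis Buffer, with compound added from ethanol stocks (10⁻³–10⁻⁷ mol/L dilutions) in triplicate. Incubated 20 min at rt, then luciferase substrate added and luminescence read. Blank (lysis buffer) and ethanol-vehicle controls were included.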
# [2] = biological target: T1, Androgen receptor (Homo sapiens) (UniProt P10275); experiment: Agonist activity at wild type human androgen receptor expressed in COS-1 cells co-transfected with pSG5 assessed as effect on testosterone induced luciferase activity at 1 nM to 10 uM after 18 hrs relative untreated control; assay type: functional, cell-based
# T1 sequence (whole entry): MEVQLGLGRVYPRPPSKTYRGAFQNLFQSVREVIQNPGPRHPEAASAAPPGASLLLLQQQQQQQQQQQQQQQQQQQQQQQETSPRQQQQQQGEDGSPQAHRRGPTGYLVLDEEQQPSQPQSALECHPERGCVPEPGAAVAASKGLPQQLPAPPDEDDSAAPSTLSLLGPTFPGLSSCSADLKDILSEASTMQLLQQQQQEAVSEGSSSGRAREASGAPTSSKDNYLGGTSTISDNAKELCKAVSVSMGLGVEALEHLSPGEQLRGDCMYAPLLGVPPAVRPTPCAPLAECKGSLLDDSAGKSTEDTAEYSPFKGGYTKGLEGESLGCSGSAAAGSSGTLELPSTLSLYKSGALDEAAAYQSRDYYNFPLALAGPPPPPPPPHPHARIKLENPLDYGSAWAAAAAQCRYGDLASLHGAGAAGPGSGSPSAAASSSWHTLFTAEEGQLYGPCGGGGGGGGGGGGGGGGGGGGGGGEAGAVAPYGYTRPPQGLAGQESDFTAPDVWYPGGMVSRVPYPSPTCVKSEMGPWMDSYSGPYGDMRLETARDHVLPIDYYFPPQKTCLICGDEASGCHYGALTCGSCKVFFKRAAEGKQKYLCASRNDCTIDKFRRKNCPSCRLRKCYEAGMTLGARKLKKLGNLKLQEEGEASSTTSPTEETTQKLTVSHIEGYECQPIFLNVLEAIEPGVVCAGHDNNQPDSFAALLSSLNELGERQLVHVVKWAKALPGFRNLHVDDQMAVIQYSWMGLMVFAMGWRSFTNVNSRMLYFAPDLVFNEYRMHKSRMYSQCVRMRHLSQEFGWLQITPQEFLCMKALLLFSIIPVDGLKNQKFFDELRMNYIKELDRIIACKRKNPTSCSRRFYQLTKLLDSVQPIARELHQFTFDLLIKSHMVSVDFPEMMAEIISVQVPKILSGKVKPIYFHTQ
# In short: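 COS-1 cells were seeded in DMEM with 10% dextran-charcoal-treated FBS. After switching to 2.5% FBS, they were transfected for 24 h with pSG5-hAR, the pProbasin(−285/+32)-Luc reporter and a pCMVβ internal control. […] Luciferase was normalized to β-galactosidase and protein.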
# Androgen receptor = biological target: T2, Androgen receptor (Homo sapiens, UniProt P10275); experiment: Displacement of [3H]R1881 from wild type human androgen receptor expressed in COS-1 cells co-transfected with pSG5 after 2 hrs by scintillation assay
# T2 sequence (P10275 whole entry): T1 sequence (whole entry)
# [3] = biological target: T1, Androgen receptor (Homo sapiens); experiment: Agonist activity at wild type human androgen receptor expressed in COS-1 cells co-transfected with pSG5 assessed as effect on testosterone induced luciferase activity at 10 uM after 18 hrs relative untreated control; assay type: functional, cell-based
# [4] = system: Androgen receptor (Homo sapiens), P10275 [T878A]; experiment: Antagonist activity at human Androgen receptor T877A mutant expressed in COS-1 cells co-transfected with pSG5 assessed as reduction in testosterone induced luciferase activity at 10 uM after 18 hrs relative untreated control; assay type: functional, cell-based
# Chain of Androgen receptor (Homo sapiens), P10275 [T878A] (P10275 whole entry T878A): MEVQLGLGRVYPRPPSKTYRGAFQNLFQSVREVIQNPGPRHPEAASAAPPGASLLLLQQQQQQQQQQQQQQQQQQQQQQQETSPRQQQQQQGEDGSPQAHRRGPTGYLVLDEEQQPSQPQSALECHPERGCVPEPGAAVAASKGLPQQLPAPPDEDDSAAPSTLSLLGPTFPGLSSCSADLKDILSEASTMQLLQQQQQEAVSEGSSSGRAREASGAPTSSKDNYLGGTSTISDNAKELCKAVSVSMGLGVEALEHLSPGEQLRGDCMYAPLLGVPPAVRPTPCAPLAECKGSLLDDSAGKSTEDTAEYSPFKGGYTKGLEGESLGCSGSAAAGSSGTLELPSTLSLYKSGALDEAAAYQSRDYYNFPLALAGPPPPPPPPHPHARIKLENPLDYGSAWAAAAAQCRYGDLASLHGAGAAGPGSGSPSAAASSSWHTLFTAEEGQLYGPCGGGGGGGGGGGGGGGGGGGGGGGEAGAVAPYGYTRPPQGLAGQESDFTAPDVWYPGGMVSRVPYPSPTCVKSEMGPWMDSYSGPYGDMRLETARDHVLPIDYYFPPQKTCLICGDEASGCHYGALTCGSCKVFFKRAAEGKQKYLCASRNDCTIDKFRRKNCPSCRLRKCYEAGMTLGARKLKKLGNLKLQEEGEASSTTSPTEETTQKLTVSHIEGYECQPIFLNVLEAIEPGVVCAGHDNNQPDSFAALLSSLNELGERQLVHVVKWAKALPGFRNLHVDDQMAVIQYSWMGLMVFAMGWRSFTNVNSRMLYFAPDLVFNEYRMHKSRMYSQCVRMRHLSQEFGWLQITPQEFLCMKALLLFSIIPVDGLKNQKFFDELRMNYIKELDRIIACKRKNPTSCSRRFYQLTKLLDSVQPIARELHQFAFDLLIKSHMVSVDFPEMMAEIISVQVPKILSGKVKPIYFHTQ
# In short: (§1)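 COS-1 cells were grown in DMEM with dextran-charcoal-treated FBS (2.5% during transfection). They were transfected for 24 h with pSG5-hART877A or pSG5-hARW741L, plus the pProbasin(−285/+32)-Luc reporter and a pCMVβ control.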
# [5] = system: T3, Androgen receptor (Homo sapiens), P10275 [W742L]; experiment: Antagonist activity at human Androgen receptor W741L mutant expressed in COS-1 cells co-transfected with pSG5 assessed as reduction in testosterone induced luciferase activity at 10 uM after 18 hrs relative untreated control; assay type: functional, cell-based; in short: as §1
# T3 sequence (whole entry): T1 sequence (whole entry) with W742L
# [6] = biological target: T1, Androgen receptor (Homo sapiens); experiment: Potency index, ratio of RBA of hydroxyflutamide to RBA of compound for human androgen receptor
# [7] = biological target: T1, Androgen receptor (Homo sapiens); experiment: Potency index, ratio of RBA of (R)-bicalutamide to RBA of compound for human androgen receptor
# Chain of Luciferin 4-monooxygenase (Photinus pyralis) (P08659 whole entry): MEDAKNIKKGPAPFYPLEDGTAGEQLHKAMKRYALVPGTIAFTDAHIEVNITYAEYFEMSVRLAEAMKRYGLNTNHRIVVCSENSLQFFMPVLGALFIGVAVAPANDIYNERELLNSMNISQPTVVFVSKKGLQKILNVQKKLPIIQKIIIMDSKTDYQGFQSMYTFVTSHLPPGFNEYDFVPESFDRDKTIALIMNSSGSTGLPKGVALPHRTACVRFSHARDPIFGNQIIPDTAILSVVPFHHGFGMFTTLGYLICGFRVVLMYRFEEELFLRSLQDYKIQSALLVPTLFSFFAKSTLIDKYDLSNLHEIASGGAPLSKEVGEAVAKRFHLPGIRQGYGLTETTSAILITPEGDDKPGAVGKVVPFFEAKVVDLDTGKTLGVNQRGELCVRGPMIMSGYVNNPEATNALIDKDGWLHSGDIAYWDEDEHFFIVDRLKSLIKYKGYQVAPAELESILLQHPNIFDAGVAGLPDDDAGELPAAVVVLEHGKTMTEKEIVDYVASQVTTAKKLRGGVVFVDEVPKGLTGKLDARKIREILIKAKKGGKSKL
inhibition [1],IC50 (Androgen receptor),Activity [3],Structure (SMILES),Activity [2],Activity [4],Activity [5],Ratio [6],Ratio [7]
inactive,120 nM,inactive,O=[N+]([O-])c1ccc(C2=NOC3CCCCC23)cc1C(F)(F)F (racemic),inactive,Active,Active,,
inactive,105 nM,inactive,O=[N+]([O-])c1ccc(C2=NOC3CCCCCC23)cc1C(F)(F)F (racemic),,,,,
inactive,661 nM and 813 nM,inactive,Fc1ccc(C2=NOC3CCCCCC23)c(C(F)(F)F)c1 (stereo not given),,,,,
inactive,1480 nM,inactive,Fc1ccc(C2=NOC3CCCC23)cc1C(F)(F)F (racemic),,,,,
inactive,309 nM,inactive,O=[N+]([O-])c1ccc(C2=NO[C@@H]3CCCCC[C@H]23)c(C(F)(F)F)c1,,,,,

Structure (SMILES),inhibition [1],IC50 (Androgen receptor),Activity [3],Activity [2],Activity [4],Activity [5],Ratio [6],Ratio [7]
N#Cc1ccc(C2=NOC3CCCCC23)cc1C(F)(F)F (racemic),inactive,27.5 nM,inactive,inactive,Active,Active,8,4
N#Cc1ccc(C2=NOC3CCCC23)c(C(F)(F)F)c1 (racemic),inactive,447 nM,inactive,,,,,
O=[N+]([O-])c1ccc(C2=NO[C@H]3CCC[C@@H]23)cc1C(F)(F)F,inactive,2510 nM,inactive,,,,,
N#Cc1ccc(C2=NO[C@H]3CCC[C@@H]23)cc1C(F)(F)F,inactive,617 nM,inactive,,,,,

# Source: ChEMBL document CHEMBL2157978, “Design, synthesis, and biological evaluation of nonsteroidal cycloalkane[d]isoxazole-containing androgen receptor modulators” (J Med Chem, 2012)
